Source: PubChem
Shown are actives, neighbours in structure and some others; about 2.3% of the full set was active somewhere.
TPT1 inhibitor – Candida albicans TPT1 enzyme inhibitors, primary screen, biochemical, fluorescence polarization. 300,000 compounds, 0.81% hits. AID 1962, 2009. recombinant caTPT1, FP RNA substrate dephosphorylation. inhibition, % at 5 µM. tRNA 2'-phosphotransferase TPT1 (Candida albicans SC5314);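 active = inhibition above the mean of all tested compounds plus 3 SD, set per screening campaign, cut at about 24% in these data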
CSN inh – inhibitors of CSN-mediated cullin deneddylation, primary screen, biochemical, fluorescence polarization, uHTS; COP9 signalosome complex subunit 5 (Homo sapiens), Q92905; Purified CSN, SCF-Nedd8-OG deneddylation; inhibition, % at 12.5 µM; 360,000 compounds, 0.38% hits; AID 651999, 2013;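 active = pattern-corrected inhibition above about 35%, with an unprinted fluorescence ratio check between 0.5 and 1.5, limit read from the data, passing the limit was not always enough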
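test system = HEK293T-derived human Csn5 enzyme | amount = 0.24 nM Csn5 enzyme, final concentration | medium = Tris/NaCl/DTT buffer, pH 7.5 | schedule = 90 min reaction at room temperature | signal = FP | evaluation = inhibition of Csn5 cleavage, % | compound dosing = single dose of 12.5 µM compound with 0.25% DMSO | probe or stimulus = 10 nM SCFSkp2-Nedd8OG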
Rpn11 inh – Rpn11 (PSMD14) deubiquitinase inhibitors, primary screen, biochemical, fluorescence polarization, uHTS; AID 588493, 2011; human 26S proteasome, Ub4-pepOG fluorescence polarization; 20S core pre-blocked with epoxomicin; 360,000 compounds, 0.59% hits; 26S proteasome non-ATPase regulatory subunit 14 (Homo sapiens), O00487; inhibition, % at 20 µM;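 active = inhibition at 20 µM, scaled to each plate's controls, above about 33%, limit read from the data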
HNF4A DNA FP – change in binding of human HNF4A to DNA, primary screen, biochemical, fluorescence polarization, FITC-DNA | activity change, % at 10 µM | 1 h | AID 1224865, 2016 | 360,000 compounds, 0.3% hits; in the data active = activity change above about 30%, passing the limit was not always enough
Target sequence (P41235 whole entry, looked up): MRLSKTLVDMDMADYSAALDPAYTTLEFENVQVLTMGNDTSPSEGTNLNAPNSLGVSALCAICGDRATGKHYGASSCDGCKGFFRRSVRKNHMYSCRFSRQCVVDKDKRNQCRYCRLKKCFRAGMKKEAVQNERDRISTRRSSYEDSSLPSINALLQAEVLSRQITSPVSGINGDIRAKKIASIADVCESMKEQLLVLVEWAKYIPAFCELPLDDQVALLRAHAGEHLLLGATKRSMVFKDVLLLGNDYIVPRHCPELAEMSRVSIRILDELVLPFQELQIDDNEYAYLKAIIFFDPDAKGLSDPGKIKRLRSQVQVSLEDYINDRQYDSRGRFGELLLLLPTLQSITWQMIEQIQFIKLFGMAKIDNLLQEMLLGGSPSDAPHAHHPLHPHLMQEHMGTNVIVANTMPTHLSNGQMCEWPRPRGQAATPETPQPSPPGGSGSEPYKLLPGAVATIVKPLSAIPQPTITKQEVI
Myeloid diff 2 – induction of myeloid progenitor differentiation, primary screen, cell-based, flow cytometry, MLPCN library. 360,000 compounds, 1% hits. ER-HoxA9 myeloid progenitors, lysozyme-GFP differentiation. calls only at 10 µM;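 active = normalized GFP-positive differentiation at or above the plate's own cutoff, the solvent-only control mean plus 3 SD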;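 note: cells exposed to compound for four days before flow analysis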
Myeloid diff – inducers of myeloid progenitor differentiation, confirmation, cell-based, GFP/Mac1 flow cytometry, cherry pick 01; shares compounds with Myeloid diff 2; ER-HoxA9 myeloid progenitors, GFP/Mac1 double-positive flow; calls only; 2,300 compounds, 2% hits;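 active = share of green or green-and-red cells above 9 and 9% in run 1 or 4 and 3% in run 2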
GFP autofluor – compound fluorescence in myeloid differentiation counter-screen; shares compounds with Myeloid diff 2; ER-HoxA9 myeloid progenitors, no estrogen, GFP autofluorescence flow cytometry; vehicle wells 0%, positive control 100%; fluorescence response, % (concentration not given with the values); 2,300 compounds, 7.4% hits; AID 651707;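 active = over 5% cells positive for green fluorescent reporter, or over 2% positive for both it and APC stain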
Of the large screens only hits and unclear results are named; the others gave an inactive call (follow-up assays come after a bar, where shown).

Oc1ccc(-c2cnc3c(Nc4cccc(OC(F)(F)C(F)F)c4)nccn23)cc1	Myeloid diff 2 active (no result: TPT1 inhibitor) | Myeloid diff inactive | GFP autofluor inactive
CN1/C(=C\C(=O)c2cncc(Br)c2)C(C)(C)c2ccccc21	Myeloid diff 2 active | Myeloid diff inactive | GFP autofluor 20
CC1(C(=O)NCc2ccccc2)CN(S(C)(=O)=O)CC(=O)N1C1CC1 (stereo not drawn)	none (no result: TPT1 inhibitor, Rpn11 inh)
COc1cc(NC(=O)c2ccc(Cl)cc2Cl)ccc1NC(=O)c1cccs1	none
CC(C)Oc1ccccc1C1NC(=O)CCC1[N+](=O)[O-] (stereo not drawn)	none | Myeloid diff inactive | GFP autofluor inactive
COc1cccc(N=C(N)N=C(N)N)c1	Myeloid diff 2 active | Myeloid diff inactive | GFP autofluor inactive
NNC(=O)c1csc(-c2ccccc2)n1	Myeloid diff 2 active | Myeloid diff inactive | GFP autofluor inactive
C/C(=N\NC(=O)C1CCCN(S(=O)(=O)c2ccccc2)C1)c1ccccn1 (stereo not drawn)	none (no result: Myeloid diff 2) | Myeloid diff inactive | GFP autofluor inactive
Cc1csc(SCc2nnc(-c3ccccc3Br)o2)n1	none | Myeloid diff inactive | GFP autofluor inactive
COc1ccccc1-c1cc(C(=O)NC2CCN(C)CC2)c2ccc(Cl)c(C)c2n1	Myeloid diff 2 active | Myeloid diff inactive | GFP autofluor inactive
Cc1cc2nc(/N=C(\N)NC(=O)C(C)C)nc(C)c2cc1C	none | Myeloid diff inactive | GFP autofluor inactive
CNc1nc(N)c([N+](=O)[O-])c(Nc2cccc(Cl)c2)n1	none
Cn1c(=O)c2cc(NC(=O)NCCc3ccccc3)ccc2n1Cc1ccc(F)cc1	none (no result: TPT1 inhibitor)
COCC(=O)Nc1ccc([N+](=O)[O-])cc1C	none
O=C(OCC(=O)c1c[nH]c2ccccc12)c1cccc(S(=O)(=O)N2CCCCCC2)c1	none | Myeloid diff inactive | GFP autofluor inactive
Cc1ccsc1C(=O)N1CCCC(C)(C(=O)NS(=O)(=O)C2CC2)C1 (stereo not drawn)	none (no result: TPT1 inhibitor)
COc1cc(/C=N/NC(=O)c2nnn(-c3nonc3N)c2C)ccc1OCc1ccc(Cl)cc1	none (no result: TPT1 inhibitor)
COc1ccc2[nH]c3c(c2c1)[C@@H]1CCN2C(=O)CCC[C@H](C3)[C@H]12	Myeloid diff 2 active | Myeloid diff inactive | GFP autofluor inactive
CSCCC(C(=O)Nc1c(C)cccc1C)n1c(COc2ccc(C)cc2)nc2ccccc21 (stereo not drawn)	none (no result: TPT1 inhibitor, Rpn11 inh)
C[C@@H]1CN([C@@H](C)CO)C(=O)CCCn2nncc2CO[C@H]1CN(C)S(=O)(=O)c1ccc2ccccc2c1	none (no result: TPT1 inhibitor) | Myeloid diff inactive | GFP autofluor inactive
CC(=O)Nc1ccc(S(=O)(=O)c2cc(O)ccc2O)cc1	none (no result: TPT1 inhibitor)
CC(=O)Nc1cccc(-c2ccnc3c2CC(C(=O)Nc2ccc(Cl)cc2)O3)c1 (stereo not drawn)	none (no result: TPT1 inhibitor)
O=C(NC1CCCc2ccccc21)c1ccccc1 (stereo not drawn)	none
N#CC1=C(S)N(c2ccccc2)C(c2ccc(-c3ccc(Cl)c(Cl)c3)o2)NC1=O (stereo not drawn)	none
CCCC(=O)C1=C(O)C(C(=O)OC)C(C)(C)CC1=Nc1ccccc1 (stereo not drawn)	none | Myeloid diff inactive | GFP autofluor inactive
CC(C)[C@H](NS(=O)(=O)c1ccccc1)C(=O)OCC(=O)N1N=C(c2ccc(Cl)cc2)CC1c1ccco1 (stereo partly drawn)	none | Myeloid diff inactive | GFP autofluor inactive
COc1ccc(Cc2c(-c3cccc(Br)c3)nc3ccc(Br)cn23)c(C)c1	none (no result: TPT1 inhibitor)
CC(=O)Nc1ccc(NC(=O)CCS(=O)(=O)c2ccc3c(c2)oc(=O)n3C)cc1	none
O=C(NCc1ccc(F)cc1)c1cc(C2CCCCN2C(=O)CCc2ccccc2)on1 (stereo not drawn)	none (no result: TPT1 inhibitor)
Cc1c(C(=O)O)sc2nc3n(c(=O)c12)CCC(C)CC3 (stereo not drawn)	Myeloid diff 2 active | Myeloid diff inactive | GFP autofluor inactive
C=CCN1C(=O)C(Cc2ccc(C)cc2)S/C1=N/N=C/c1ccco1 (stereo not drawn)	none (no result: Myeloid diff 2) | Myeloid diff inactive | GFP autofluor inactive
O=C(NCc1c(Cl)cccc1Cl)c1[nH]c(C(F)(F)F)nc1-c1ccccc1	none (no result: TPT1 inhibitor)
CCCCNC(=S)NNC(=O)c1csc(C)c1	none | Myeloid diff inactive | GFP autofluor inactive
O=C(CCn1c(=O)sc2ccccc21)NC1=NCCS1	none | Myeloid diff inactive | GFP autofluor inactive
